# Laboratory results: ChEMBL document CHEMBL3822403, “Discovery, Optimization, and Biological Evaluation of Sulfonamidoacetamides as an Inducer of Axon Regeneration” (J Med Chem, 2016)
# Calls of active or inactive are those of the source. The rule behind the calls is not given here.
# Columns and labels:
# P19 [1] = experiment: Induction of neurite outgrowth in mouse P19 cells transfected with neuroD2 at 10 uM after 48 hrs by DAPI staining based confocal fluorescence image analyzer relative to control; type: functional
# How it was run: (§1)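 P19 cells transfected with NeuroD2 cDNA, replated 12 h later at 8,000 cells/well in MEM, 5% FBS, 1 mM pyruvate, 2 mM glutamate; after 24 h compound exposure 48 h. βIII tubulin immunofluorescence with DAPI, four fields/well imaged at 10x, neurite outgrowth relative to DMSO-treated cells.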
# Cerebral cortex neuron = experiment: Induction of neurite outgrowth in Sprague-Dawley rat primary cortical neurons at 1 to 10 uM after 48 hrs by DAPI staining based confocal fluorescence image analyzer; type: functional, cell-based
# How it was run: (§2)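 E18 Sprague-Dawley rat hippocampus and cortex dissociated separately, seeded at 2,000 cells/well in Neurobasal/B27 with 2 mM glutamate; after 24 h treated 48 h. Fixed, stained anti-βIII tubulin with DAPI nuclei; four fields per well imaged at 10x, neurite total length per neuron; mean ± SD, n=3.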
# Hippocampal neurone = experiment: Induction of neurite outgrowth in Sprague-Dawley rat primary hippocampal neurons after 48 hrs by DAPI staining based confocal fluorescence image analyzer; type: functional; how it was run: as §2
# [2] = Metabolic stability in mouse liver S9 fraction assessed as compound remaining after 30 mins; type: ADME, subcellular; conditions: read-out: Stability
# Rattus norvegicus = experiment: Induction of axonal outgrowth of RGC in Sprague-Dawley rat optic nerve injury model assessed as regeneration of 500 to 1500 um crushed optic nerves at 0.22 ug/eye administered intravitreously once in 4 days for 3 weeks by measuring optic nerve injury by GAP-43 expression based microscopy (reference value: 0.22 +/- 0.081); type: functional
# P19 [3] = experiment: Induction of neurite outgrowth in mouse P19 cells transfected with neuroD2 at 10 to 20 uM after 48 hrs by DAPI staining based confocal fluorescence image analyzer relative to control; type: functional; how it was run: as §1
# P19 [4] = experiment: Induction of neurite outgrowth in mouse P19 cells transfected with neuroD2 <1 uM after 48 hrs by DAPI staining based confocal fluorescence image analyzer relative to control; type: functional, cell-based; how it was run: as §1
structure (smiles),measurement,setting,value
CCOc1ccccc1NC(=O)CN(c1cccc(OC)c1)S(=O)(=O)c1ccc(C)cc1,fold change (FC),P19 [1],3.1
same,Activity,Cerebral cortex neuron,Active
same,Activity,Hippocampal neurone,Active
COc1ccccc1N(CC(=O)Nc1ncccc1OC)S(=O)(=O)c1ccc(C)cc1,fold change (FC),P19 [1],1.6
same,Activity,Cerebral cortex neuron,Active
same,Activity,Hippocampal neurone,Active
COc1cccc(NC(=O)CN(c2ccccc2OC)S(=O)(=O)c2ccc(C)cc2)c1,fold change (FC),P19 [1],1.8
same,Activity,Cerebral cortex neuron,Active
same,Activity,Hippocampal neurone,Active
COc1ccncc1NC(=O)CN(c1ccccc1OC)S(=O)(=O)c1ccc(C)cc1,remaining at 0.5 h,[2],61.2%
same,Activity,Rattus norvegicus,0.7
same,fold change (FC),P19 [1],4.2
same,Activity,Cerebral cortex neuron,Active
same,Activity,Hippocampal neurone,Active
COc1ccccc1N(CC(=O)Nc1ccccc1Br)S(=O)(=O)c1ccc(C)cc1,fold change (FC),P19 [1],2.1
same,Activity,Cerebral cortex neuron,Active
same,Activity,Hippocampal neurone,Active
COc1ccccc1N(CC(=O)Nc1ccccc1F)S(=O)(=O)c1ccc(C)cc1,fold change (FC),P19 [1],2.1
same,Activity,Cerebral cortex neuron,Active
same,Activity,Hippocampal neurone,Active
COc1ccncc1NC(=O)CN(c1ccccc1OC)S(=O)(=O)c1ccc(Br)cc1,fold change (FC),P19 [1],3.7
same,Activity,Cerebral cortex neuron,Active
same,Activity,Hippocampal neurone,Active
COC(=O)c1ccccc1NC(=O)CN(c1ccccc1OC)S(=O)(=O)c1ccc(C)cc1,remaining at 0.5 h,[2],0.3%
same,fold change (FC),P19 [1],3
same,Activity,Cerebral cortex neuron,Active
same,Activity,Hippocampal neurone,Active
COc1ccccc1N(CC(=O)Nc1ccc2ncccc2c1)S(=O)(=O)c1ccc(C)cc1,fold change (FC),P19 [1],1
same,Activity,Cerebral cortex neuron,Active
same,Activity,Hippocampal neurone,Active
CCOc1ccccc1NC(=O)CN(c1ccccc1OC)S(=O)(=O)c1ccc(C)cc1,remaining at 0.5 h,[2],0.7%
same,fold change (FC),P19 [3],3.2
same,Activity,P19 [4],inactive
same,Activity,Cerebral cortex neuron,Active
same,Activity,Hippocampal neurone,Active
COc1ccncc1NC(=O)CN(c1ccccc1OC)S(=O)(=O)c1ccc(SC)cc1,fold change (FC),P19 [1],3.9
same,Activity,Cerebral cortex neuron,Active
same,Activity,Hippocampal neurone,Active
COc1ccccc1N(CC(=O)Nc1nccs1)S(=O)(=O)c1ccc(C)cc1,Activity,Hippocampal neurone,Active
COc1ccccc1N(CC(=O)Nc1ccccc1)S(=O)(=O)c1ccc(C)cc1,fold change (FC),P19 [1],2
same,Activity,Cerebral cortex neuron,Active
same,Activity,Hippocampal neurone,Active
COc1ccccc1N(CC(=O)Nc1cccc2ncccc12)S(=O)(=O)c1ccc(C)cc1,fold change (FC),P19 [1],1.3
same,Activity,Cerebral cortex neuron,Active
same,Activity,Hippocampal neurone,Active
COc1ccc(OC)c(NC(=O)CN(C(=O)c2ccc(Cl)cc2)c2ccccc2OC)c1,fold change (FC),P19 [1],1
same,Activity,Hippocampal neurone,Active
COc1ccc(CCN(C)CCCC(C#N)(c2ccc(OC)c(OC)c2)C(C)C)cc1OC (stereo not drawn) [VERAPAMIL],remaining at 0.5 h,[2],23.1%
COc1ccc(NC(=O)CN(c2ccccc2OC)S(=O)(=O)c2ccc(Cl)cc2)c(OC)c1,remaining at 0.5 h,[2],0.4%
same,fold change (FC),P19 [1],4.2
same,Activity,Cerebral cortex neuron,Active
same,Activity,Hippocampal neurone,Active
CCc1ccccc1NC(=O)CN(c1ccccc1OC)S(=O)(=O)c1ccc(C)cc1,fold change (FC),P19 [1],0.8
same,Activity,Hippocampal neurone,Active
CCOc1ccccc1NC(=O)CN(c1ccccc1C)S(=O)(=O)c1ccc(C)cc1,fold change (FC),P19 [1],2.6
same,Activity,Cerebral cortex neuron,Active
same,Activity,Hippocampal neurone,Active
COc1ccc(OC)c(NC(=O)CN(Cc2ccc(C)cc2)c2ccccc2OC)c1,Activity,Hippocampal neurone,Active
COc1ccc(OC)c(NC(=O)CN(c2ccccc2OC)S(=O)(=O)c2ccc(Br)cc2)c1,fold change (FC),P19 [1],5
same,Activity,Cerebral cortex neuron,Active
same,Activity,Hippocampal neurone,Active
COc1ccc(OC)c(NC(=O)CN(c2ccccc2OC)S(=O)(=O)c2ccc(SC)cc2)c1,fold change (FC),P19 [1],3.2
same,Activity,Cerebral cortex neuron,Active
same,Activity,Hippocampal neurone,Active
CCOc1ncccc1NC(=O)CN(c1ccccc1OC)S(=O)(=O)c1ccc(C)cc1,fold change (FC),P19 [1],2.1
same,Activity,Cerebral cortex neuron,Active
same,Activity,Hippocampal neurone,Active
CCOc1ccccc1NC(=O)CN(c1ccccc1F)S(=O)(=O)c1ccc(C)cc1,fold change (FC),P19 [1],2.9
same,Activity,Cerebral cortex neuron,Active
same,Activity,Hippocampal neurone,Active
COc1ccccc1N(CC(=O)Nc1cccnc1OC(C)C)S(=O)(=O)c1ccc(C)cc1,fold change (FC),P19 [1],2.3
same,Activity,Cerebral cortex neuron,Active
same,Activity,Hippocampal neurone,Active
COc1ccccc1N(CC(=O)Nc1cnc2ccccc2c1)S(=O)(=O)c1ccc(C)cc1,fold change (FC),P19 [1],3.6
same,Activity,Cerebral cortex neuron,Active
same,Activity,Hippocampal neurone,Active
COc1ccc(OC)c(NC(=O)CN(c2ccccc2OC)S(=O)(=O)c2ccc(F)cc2)c1,fold change (FC),P19 [1],2.5
same,Activity,Cerebral cortex neuron,Active
same,Activity,Hippocampal neurone,Active
COc1ccc(NC(=O)CN(c2ccccc2OC)S(=O)(=O)c2ccc(C)cc2)c(OC)c1,fold change (FC),P19 [1],2.7
same,Activity,Cerebral cortex neuron,Active
same,Activity,Hippocampal neurone,Active
COc1ccccc1N(CC(=O)Nc1cccnc1OC)S(=O)(=O)c1ccc(C)cc1,fold change (FC),P19 [1],2.8
same,Activity,Cerebral cortex neuron,Active
same,Activity,Hippocampal neurone,Active
CCOc1ccccc1NC(=O)CN(c1ccccc1)S(=O)(=O)c1ccc(C)cc1,fold change (FC),P19 [1],2.5
same,Activity,Cerebral cortex neuron,Active
same,Activity,Hippocampal neurone,Active
CCOc1ccccc1CNC(=O)CN(c1ccccc1OC)S(=O)(=O)c1ccc(C)cc1,Activity,Hippocampal neurone,Active
COc1ccc(S(=O)(=O)N(CC(=O)Nc2cc(OC)ccc2OC)c2ccccc2OC)cc1,remaining at 0.5 h,[2],0.4%
same,fold change (FC),P19 [1],2.3
same,Activity,Cerebral cortex neuron,Active
same,Activity,Hippocampal neurone,Active
CC(=O)Nc1ccc(O)cc1 [ACETAMINOPHEN],remaining at 0.5 h,[2],97.7%
COc1ccccc1N(CC(=O)Nc1ncc[nH]1)S(=O)(=O)c1ccc(C)cc1,Activity,Hippocampal neurone,Active
CCOc1ccccc1NC(=O)CN(c1ccccc1Cl)S(=O)(=O)c1ccc(C)cc1,fold change (FC),P19 [1],2.6
same,Activity,Cerebral cortex neuron,Active
same,Activity,Hippocampal neurone,Active
